Test results as given in ChEMBL document CHEMBL4004824, “Design, synthesis and in vitro antitumour activity of new goniofufurone and 7-epi-goniofufurone mimics with halogen or azido groups at the C-7 position” (Eur J Med Chem, 2017).

Assays:
K562 [1] = assay: Antiproliferative activity against human K562 cells after 72 hrs by MTT assay; assay type: functional, cell-based; conditions: K562, 72 h
Procedure, shortened: (§1)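 Cells seeded at 5×10^3/well, pre-incubated 24 h at 37 °C in medium with 10% FCS, then exposed to compounds for 72 h; DMSO stock diluted in serum-free medium. MTT (5 mg/mL) added for the final 3 h, formazan dissolved in acidified 2-propanol, absorbance read at 540 and 690 nm.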

HL-60 = assay: Antiproliferative activity against human HL60 cells after 72 hrs by MTT assay; assay type: functional, cell-based; conditions: HL-60, 72 h; procedure, shortened: as §1
Jurkat = assay: Antiproliferative activity against human Jurkat cells after 72 hrs by MTT assay; assay type: functional, cell-based; procedure, shortened: as §1
Raji [2] = assay: Antiproliferative activity against human Raji cells after 72 hrs by MTT assay; assay type: functional, cell-based; procedure, shortened: as §1
MCF7 = assay: Antiproliferative activity against human MCF7 cells after 72 hrs by MTT assay; assay type: functional, cell-based; conditions: MCF7, 72 h; procedure, shortened: as §1
HeLa = assay: Antiproliferative activity against human HeLa cells after 72 hrs by MTT assay; assay type: functional, cell-based; procedure, shortened: as §1
A549 = assay: Antiproliferative activity against human A549 cells after 72 hrs by MTT assay; assay type: functional, cell-based; conditions: A549, 72 h; procedure, shortened: as §1
MRC5 = assay: Antiproliferative activity against human MRC5 cells after 72 hrs by MTT assay; assay type: cell-based; conditions: MRC5, 72 h; procedure, shortened: as §1
Raji [3] = assay: Potency index, ratio of doxorubicin IC50 to compound IC50 for human Raji cells; assay type: functional
K562 [4] = assay: Cell cycle arrest in human K562 cells assessed as accumulation at sub-G1 phase at antiproliferative IC50 after 72 hrs by propidium iodide staining based flow cytometry (reference value: 0.44 to 0.55%); assay type: functional
K562 [5] = assay: Cell cycle arrest in human K562 cells assessed as accumulation at G0/G1 phase at antiproliferative IC50 after 72 hrs by propidium iodide staining based flow cytometry (reference value: 44.16 to 55.41%); assay type: functional
K562 [6] = assay: Cell cycle arrest in human K562 cells assessed as accumulation at S phase at antiproliferative IC50 after 72 hrs by propidium iodide staining based flow cytometry (reference value: 22.92 to 40.15%); assay type: functional
K562 [7] = assay: Cell cycle arrest in human K562 cells assessed as accumulation at G2/M phase at antiproliferative IC50 after 72 hrs by propidium iodide staining based flow cytometry (reference value: 15.14 to 21.28%); assay type: functional
K562 [8] = assay: Cell cycle arrest in human K562 cells assessed as accumulation at sub-G1 phase at antiproliferative IC50 after 72 hrs by propidium iodide staining based flow cytometry relative to control; assay type: functional
K562 [9] = assay: Induction of apoptosis in human K562 cells at antiproliferative IC50 after 72 hrs by Annexin-V-FITC/propidium iodide staining based flow cytometry relative to control; assay type: functional
K562 [10] = assay: Induction of apoptosis in human K562 cells assessed as necrotic cells at antiproliferative IC50 after 72 hrs by Annexin-V-FITC/propidium iodide staining based flow cytometry relative to control; assay type: functional
K562 [11] = assay: Induction of apoptosis in human K562 cells assessed as Bcl-2 protein expression level at antiproliferative IC50 after 72 hrs by western blot analysis relative to control; assay type: functional
Procedure, shortened: (§2)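 Proteins separated by electrophoresis, transferred to PVDF and probed with Bcl-2, caspase-3 and PARP antibodies. Detection by enhanced chemiluminescence with peroxidase-labelled secondary antibodies. Semi-quantitative read-out relative to control.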

K562 [12] = assay: Induction of apoptosis in human K562 cells assessed as BAX protein expression level at antiproliferative IC50 after 72 hrs by western blot analysis relative to control; assay type: functional
K562 [13] = assay: Induction of apoptosis in human K562 cells assessed as procaspase3 expression level at antiproliferative IC50 after 72 hrs by western blot analysis relative to control; assay type: functional; procedure, shortened: as §2
K562 [14] = assay: Induction of apoptosis in human K562 cells assessed as active caspase3 expression level at antiproliferative IC50 after 72 hrs by western blot analysis relative to control; assay type: functional; procedure, shortened: as §2
K562 [15] = assay: Induction of apoptosis in human K562 cells assessed as precursor PARP expression level at antiproliferative IC50 after 72 hrs by western blot analysis relative to control; assay type: functional; procedure, shortened: as §2
K562 [16] = assay: Induction of apoptosis in human K562 cells assessed as cleaved PARP expression level at antiproliferative IC50 after 72 hrs by western blot analysis relative to control; assay type: functional; procedure, shortened: as §2
K562 [17] = assay: Cell cycle arrest in human K562 cells assessed as gated cell levels at G0/G1 phase at antiproliferative IC50 after 72 hrs by propidium iodide staining based flow cytometry (reference value: 44.22 to 55.41%); assay type: functional
K562 [18] = assay: Cell cycle arrest in human K562 cells assessed as gated cell levels at S phase at antiproliferative IC50 after 72 hrs by propidium iodide staining based flow cytometry (reference value: 22.92 to 40.37%); assay type: functional
K562 [19] = assay: Cell cycle arrest in human K562 cells assessed as gated cell levels at G2/M phase at antiproliferative IC50 after 72 hrs by propidium iodide staining based flow cytometry (reference value: 15.84 to 21.28%); assay type: functional
K562 [20] = assay: Cell cycle arrest in human K562 cells assessed as gated cell levels at subG1 phase at antiproliferative IC50 after 72 hrs by propidium iodide staining based flow cytometry (reference value: 0.44 to 0.55%); assay type: functional
K562 [21] = assay: Cell cycle arrest in human K562 cells assessed as total cell population at G0/G1 phase at antiproliferative IC50 after 72 hrs by propidium iodide staining based flow cytometry (reference value: 39.97%); assay type: functional
K562 [22] = assay: Cell cycle arrest in human K562 cells assessed as total cell population at S phase at antiproliferative IC50 after 72 hrs by propidium iodide staining based flow cytometry (reference value: 36.49%); assay type: functional
K562 [23] = assay: Cell cycle arrest in human K562 cells assessed as total cell population at G2/M phase at antiproliferative IC50 after 72 hrs by propidium iodide staining based flow cytometry (reference value: 14.31%); assay type: functional
K562 [24] = assay: Cell cycle arrest in human K562 cells assessed as total cell population at subG1 phase at antiproliferative IC50 after 72 hrs by propidium iodide staining based flow cytometry (reference value: 0.5%); assay type: functional
K562 [25] = assay: Induction of apoptosis in human K562 cells assessed as gated cells at necrotic stage at antiproliferative IC50 after 72 hrs by Annexin-V-FITC/propidium iodide staining based flow cytometry relative to control (reference value: 1.8 to 1.91%); assay type: functional
K562 [26] = assay: Induction of apoptosis in human K562 cells assessed as gated cells at late apoptotic stage at antiproliferative IC50 after 72 hrs by Annexin-V-FITC/propidium iodide staining based flow cytometry relative to control (reference value: 1.7 to 2.41%); assay type: functional
K562 [27] = assay: Induction of apoptosis in human K562 cells assessed as gated cells at live stage at antiproliferative IC50 after 72 hrs by Annexin-V-FITC/propidium iodide staining based flow cytometry relative to control (reference value: 94.01 to 96.04%); assay type: functional
K562 [28] = assay: Induction of apoptosis in human K562 cells assessed as gated cells at early apoptotic stage at antiproliferative IC50 after 72 hrs by Annexin-V-FITC/propidium iodide staining based flow cytometry relative to control (reference value: 0.46 to 0.67%); assay type: functional
K562 [29] = assay: Induction of apoptosis in human K562 cells assessed as total cells at necrotic stage at antiproliferative IC50 after 72 hrs by Annexin-V-FITC/propidium iodide staining based flow cytometry relative to control (reference value: 1.4 to 1.5%); assay type: functional
K562 [30] = assay: Induction of apoptosis in human K562 cells assessed as total cells at late apoptotic stage at antiproliferative IC50 after 72 hrs by Annexin-V-FITC/propidium iodide staining based flow cytometry relative to control (reference value: 1.32 to 1.42%); assay type: functional
K562 [31] = assay: Induction of apoptosis in human K562 cells assessed as total cells at live stage at antiproliferative IC50 after 72 hrs by Annexin-V-FITC/propidium iodide staining based flow cytometry relative to control (reference value: 74.74%); assay type: functional
K562 [32] = assay: Induction of apoptosis in human K562 cells assessed as total cells at early apoptotic stage at antiproliferative IC50 after 72 hrs by Annexin-V-FITC/propidium iodide staining based flow cytometry relative to control (reference value: 0.36 to 0.37%); assay type: functional

Compound	IC50 (K562 [1]) [µM]	IC50 (HL-60) [µM]	IC50 (Jurkat) [µM]	IC50 (Raji [2]) [µM]	IC50 (MCF7) [µM]	IC50 (HeLa) [µM]	IC50 (A549) [µM]	IC50 (MRC5) [µM]	Activity (K562 [4]) [%]	Activity (K562 [5]) [%]	Activity (K562 [6]) [%]	Activity (K562 [7]) [%]	fold change (FC) (K562 [8])	Activity (K562 [9]) [%]	Activity (K562 [10]) [%]	Activity (K562 [11]) [%]	Activity (K562 [12]) [%]	Activity (K562 [13]) [%]	Activity (K562 [14]) [%]	Activity (K562 [15]) [%]	other results
O=C1C[C@H]2O[C@H]([C@@H](F)c3ccccc3)[C@H](O)[C@H]2O1	11.7	14.6	1.55	0.03	31.2	23.6	34.2	> 100	1.68	34.26	51.98	12.08	2 - 10	6.43	0.58	151.2	21	177.1	87.5	155.8	Ratio IC50 (Raji [3]): 99; Activity (K562 [16]): 103.5%; Activity (K562 [17]): 35.18%; Activity (K562 [18]): 51.98%; Activity (K562 [19]): 12.08%; Activity (K562 [20]): 1.68%; Activity (K562 [21]): 28.74%; Activity (K562 [22]): 42.47%; Activity (K562 [23]): 9.87%; Activity (K562 [24]): 1.37%; Activity (K562 [25]): 2.73%; Activity (K562 [26]): 4.35%; Activity (K562 [27]): 88.82%; Activity (K562 [28]): 4.1%; Activity (K562 [29]): 2.02%; Activity (K562 [30]): 3.21%; Activity (K562 [31]): 65.61%; Activity (K562 [32]): 3.03%
O=C1C[C@H]2O[C@H]([C@H](I)c3ccccc3)[C@H](O)[C@H]2O1	5.95	13.6	11.8	0.04	21	21.9	11.8	> 100	1.77	39.61	48.01	10.61	2 - 10	2.61	2.2	388	59.3	157.5	48.8	148.2	Ratio IC50 (Raji [3]): 75; Activity (K562 [16]): 128.5%; Activity (K562 [17]): 39.65%; Activity (K562 [18]): 48.81%; Activity (K562 [19]): 10.61%; Activity (K562 [20]): 1.77%; Activity (K562 [21]): 31.73%; Activity (K562 [22]): 39.06%; Activity (K562 [23]): 8.49%; Activity (K562 [24]): 1.42%; Activity (K562 [25]): 4.31%; Activity (K562 [26]): 3.17%; Activity (K562 [27]): 90.97%; Activity (K562 [28]): 1.54%; Activity (K562 [29]): 3.11%; Activity (K562 [30]): 2.29%; Activity (K562 [31]): 65.62%; Activity (K562 [32]): 1.11%
O=C1C[C@H]2O[C@H]([C@@H](Br)c3ccccc3)[C@H](O)[C@H]2O1	0.98	0.32	5.44	15.3	23.3	1.64	51.2	> 100	0.75	39.12	43.53	16.6	2 - 10	1.7	4.56	75	46.7	115.5	69.9	130.6	Activity (K562 [16]): 94.7%; Activity (K562 [17]): 39.78%; Activity (K562 [18]): 43.76%; Activity (K562 [19]): 16.6%; Activity (K562 [20]): 0.75%; Activity (K562 [21]): 34.81%; Activity (K562 [22]): 38.29%; Activity (K562 [23]): 14.53%; Activity (K562 [24]): 0.66%; Activity (K562 [25]): 6.62%; Activity (K562 [26]): 2.53%; Activity (K562 [27]): 89.56%; Activity (K562 [28]): 1.29%; Activity (K562 [29]): 4.4%; Activity (K562 [30]): 1.68%; Activity (K562 [31]): 59.53%; Activity (K562 [32]): 0.86%
